# Experimental data reported in ChEMBL document CHEMBL1124046, “2-Methyl-1,3-dioxaazaspiro[4.5]decanes as novel muscarinic cholinergic agonists” (J Med Chem, 1988).
# Key:
# [1] = target: T1, Muscarinic acetylcholine receptor (Rattus norvegicus) (UniProt P08482+P08483+P08485+P08911+P10980); settings: Cortex
# [2] = Ratio of NMS/oxo-M apparent binding affinities (Kapp)
# Method in brief: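 Two rat cortical membrane binding assays, each in triplicate with at least four concentrations, Kapp corrected for radioligand occupancy. [3H]N-methylscopolamine (0.1 nM) run in 20 mM HEPES Krebs' buffer pH 7.4, 60 min at 30 °C. [3H]oxotremorine-M (3.0 nM) run in 20 mM HEPES pH 7.4, 40 min at 30 °C. Ratio taken as NMS Kapp over oxo-M Kapp.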
# [3] = target: T1, Muscarinic acetylcholine receptor (Rattus norvegicus); settings: Cortex; remark: listed apart in the source
# [4] = target: T1, Muscarinic acetylcholine receptor (Rattus norvegicus); assay: Apparent binding affinity at Muscarinic acetylcholine receptor by displacing [3H]oxotremorine-M in rat cortex; type: tissue-based
# Method in brief: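 Membranes from male Sprague-Dawley rat (250-300 g) cortex in 20 mM HEPES buffer pH 7.4; displacement of 3.0 nM [3H]oxotremorine-M, 40 min at 30 °C, ended by filtration onto polyethylenimine-presoaked GF/C filters. Triplicates, at least four concentrations per curve; apparent affinity constant corrected for radioligand occupancy, in µM, geometric mean of n experiments.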
# [5] = target: T1, Muscarinic acetylcholine receptor (Rattus norvegicus); assay: Percent inhibition of [3H]N-methylscopolamine (NMS) binding to Muscarinic acetylcholine receptor in rat cortex at a concentration of >100 uM
# Method in brief: (§1)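 Rat cortical membranes (male Sprague-Dawley, 250-300 g). Test compound at a single stated concentration; percent inhibition of specific binding is reported. [3H]-N-methylscopolamine (0.1 nM) in 20 mM HEPES Krebs' buffer pH 7.4, 60 min at 30 °C; [3H]oxotremorine-M (3.0 nM) in 20 mM HEPES buffer pH 7.4, 40 min at 30 °C. Ended by filtration.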
# [6] = target: T1, Muscarinic acetylcholine receptor (Rattus norvegicus); assay: Percent inhibition of [3H]oxotremorine-M binding to Muscarinic acetylcholine receptor in rat cortex at a concentration of >10 uM
# Method in brief: as §1
# [7] = target: T1, Muscarinic acetylcholine receptor (Rattus norvegicus); settings: Cortex; remark: listed apart in the source
# [8] = target: T1, Muscarinic acetylcholine receptor (Rattus norvegicus); settings: Cortex; remark: listed apart in the source
# [9] = target: T1, Muscarinic acetylcholine receptor (Rattus norvegicus); assay: Apparent binding affinity at Muscarinic acetylcholine receptor by displacing [3H]oxotremorine-M in rat cortex at a concentration of >10 uM; type: tissue-based
# Method in brief: (§2)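 Membranes from cortex of male Sprague-Dawley rats (250-300 g). Displacement curves with 0.1 nM [3H]-N-methylscopolamine in 20 mM HEPES Krebs' buffer pH 7.4, 60 min at 30 °C; or with 3.0 nM [3H]oxotremorine-M in 20 mM HEPES buffer pH 7.4, 40 min at 30 °C. Filtration read-out. Triplicates, at least four concentrations. Kapp corrected for radioligand occupancy; geometric mean of n experiments.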
# [10] = target: T1, Muscarinic acetylcholine receptor (Rattus norvegicus); assay: Apparent binding affinity at Muscarinic acetylcholine receptor, by displacing [3H]N-methylscopolamine (NMS) in rat cortex at a concentration of >100 uM; type: tissue-based
# Method in brief: as §2
# [11] = target: T1, Muscarinic acetylcholine receptor (Rattus norvegicus); settings: Cortex; remark: listed apart in the source
Structure (SMILES),Ratio [2],K app [3] [µM],K app [4] [µM],inhibition [5] [%],inhibition [6] [%],other results
C[N+](C)(C)CCOC(N)=O,4100,24,–,–,–,K app [1]: 0.0058 µM
CCC1OCC2(CCN(C)CC2)O1 (stereo not drawn),24,5.3,0.22,–,–,–
CC1OCC2(CCCN(C)C2)O1 (stereo in doubt; 4b),–,–,–,19,10,–
CC1OCC2(CCNCC2)O1 (stereo not drawn),470,–,–,–,–,K app [7]: 0.092 µM; K app [8]: 43 µM
CC1OCC2(CCCNC2)O1 (stereo not drawn),–,–,–,29,25,inhibition [9]: 13%; inhibition [10]: 20%
CC1OCC2(CCCN(C)C2)O1 (stereo in doubt; 4a),–,–,–,24,4,–
CCN1C(=O)CC2(CCN(C)CC2)C1=O,130,–,0.04,–,–,K app [11]: 5 µM
C[C@H]1OCC2(CN3CCC2CC3)O1 (stereo partly drawn),140,4.9,0.035,–,–,–
